The list is not random: actives were taken first. Their share in the collection is about 1.9%.
p-CIP stab down: compounds decreasing mouse p/CIP protein stability; decrease of EGFP signal, % at 10 µM; 0.01% of 290,000 active; F442A p/CIP-EGFP cells, EGFP fluorescence, 16 h; Q05BA5;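 active = EGFP signal decrease of at least 30% at 10 µM or well 3 SD below plate mean, unless failing retest; inactive = the rest, including hits failing retest or dose response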
Target sequence (Q05BA5 1-1403): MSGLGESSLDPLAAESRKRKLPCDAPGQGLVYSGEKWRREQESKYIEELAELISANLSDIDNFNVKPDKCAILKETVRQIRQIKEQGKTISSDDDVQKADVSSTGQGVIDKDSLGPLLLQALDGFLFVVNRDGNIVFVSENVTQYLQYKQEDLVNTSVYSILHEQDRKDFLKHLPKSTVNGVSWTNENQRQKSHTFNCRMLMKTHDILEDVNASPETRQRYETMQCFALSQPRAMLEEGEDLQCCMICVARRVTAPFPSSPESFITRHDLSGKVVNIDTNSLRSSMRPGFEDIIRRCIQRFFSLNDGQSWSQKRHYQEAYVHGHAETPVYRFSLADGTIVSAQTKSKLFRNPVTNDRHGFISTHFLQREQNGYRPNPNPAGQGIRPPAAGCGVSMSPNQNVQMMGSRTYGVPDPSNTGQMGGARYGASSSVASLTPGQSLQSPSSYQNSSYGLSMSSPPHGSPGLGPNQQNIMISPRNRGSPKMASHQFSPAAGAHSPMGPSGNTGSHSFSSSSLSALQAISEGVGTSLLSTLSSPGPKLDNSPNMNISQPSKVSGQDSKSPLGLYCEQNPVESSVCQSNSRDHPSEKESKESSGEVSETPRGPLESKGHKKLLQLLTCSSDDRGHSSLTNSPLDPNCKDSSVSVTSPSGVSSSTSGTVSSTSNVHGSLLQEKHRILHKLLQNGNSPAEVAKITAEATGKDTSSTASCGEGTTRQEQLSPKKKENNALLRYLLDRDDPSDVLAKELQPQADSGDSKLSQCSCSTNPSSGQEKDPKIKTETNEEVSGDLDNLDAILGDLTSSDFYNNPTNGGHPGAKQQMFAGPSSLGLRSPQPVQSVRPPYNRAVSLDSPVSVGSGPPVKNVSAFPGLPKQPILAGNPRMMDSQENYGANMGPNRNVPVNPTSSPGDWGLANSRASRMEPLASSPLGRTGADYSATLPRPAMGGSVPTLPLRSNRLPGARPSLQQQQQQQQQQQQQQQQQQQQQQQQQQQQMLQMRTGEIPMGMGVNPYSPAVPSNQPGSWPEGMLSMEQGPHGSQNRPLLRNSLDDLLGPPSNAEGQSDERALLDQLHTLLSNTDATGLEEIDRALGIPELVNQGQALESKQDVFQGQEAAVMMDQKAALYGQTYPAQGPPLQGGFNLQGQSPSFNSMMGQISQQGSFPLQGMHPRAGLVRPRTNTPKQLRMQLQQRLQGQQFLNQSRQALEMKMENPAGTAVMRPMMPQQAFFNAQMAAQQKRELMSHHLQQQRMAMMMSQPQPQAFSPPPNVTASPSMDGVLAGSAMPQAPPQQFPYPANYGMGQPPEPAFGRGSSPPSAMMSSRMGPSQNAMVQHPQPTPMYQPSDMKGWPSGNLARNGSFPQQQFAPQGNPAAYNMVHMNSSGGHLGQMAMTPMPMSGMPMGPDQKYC
HCV NS3 hel inh: inhibitors of Hepatitis C virus NS3 helicase; NS3 helicase DNA unwinding, Cy5 molecular beacon fluorescence; inhibition, % at 10.9 µM; 0.56% of 290,000 active; AID 1800;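 active = inhibition above the mean of all tested compounds plus 3 SD, set per campaign, cut at about 35% in these data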;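 also: 0% = DMSO wells and 100% = thioflavine S control wells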
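Measured by: Cy5 fluorescence, 0 and 60 min reads / Assay system: NS3 helicase fragment of HCV / Control set: low DMSO, high thioflavine S at 110 µM / Times: 1 h reaction at 25 °C, ATP-initiated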
DNA FID counter-1: displaces DNA intercalator in HCV helicase counter-screen; DNA fluorescent intercalator displacement, fluorescence; 0.17% of 290,000 active; inhibition, % at 7.9 µM;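 also: 0% = vehicle and 100% = reference compound; higher means more ethidium bromide displaced from hairpin DNA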
GPR7 antag: blocks human GPR7 receptor signaling; P48145; 1.1% of 290,000 active; AID 1861; inhibition, % at 4.4 µM; GPR7-expressing cells, fluorescence antagonist assay; in the data active = inhibition above about 16%, passing the limit was not always enough;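 also: cells stimulated with the agonist NPW; 0% = agonist with vehicle and 100% = vehicle without agonist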
core dimer inh: HCV core protein dimerization inhibition. TR-FRET GST/Flag-core106 dimerization, 1536-well. inhibition, % at 5 µM. 0.33% of 300,000 active;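 active = inhibition above the mean of all tested compounds plus 3 SD, set per screening campaign, cut at about 45% in these data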
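System: GST-tagged and Flag-tagged HCV core protein residues 1-106 / Input: core106 proteins, GST 13.5 nM and Flag 17 nM / Buffer or medium: KF-containing HEPES buffer, pH 7.45, DTT, CHAPS, BSA / Probe or stimulus: Eu-anti-GST and XL665-anti-Flag labelled anti-tag antibodies / Schedule: 4 h, 22.5 °C incubation / Technique: TR-FRET 671 and 617 nm emission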
NS3 helicase cf: confirmation of Hepatitis C virus NS3 helicase inhibitors. shares compounds with HCV NS3 hel inh. NS3 helicase DNA unwinding, Cy5 molecular beacon fluorescence. inhibition, % at 10.9 µM. 31% of 1,600 active;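 active = inhibition above the mean of all tested compounds plus 3 SD, cutoff set per campaign, cut at about 36% in these data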
DNA FID counter-2: intercalator displacement, NS3 helicase counter-screen; shares compounds with HCV NS3 hel inh; DNA fluorescent intercalator displacement, fluorescence; inhibition, % at 7.9 µM; 4% of 1,600 active; AID 1945;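 also: 0% = vehicle and 100% = reference compound; higher means more displacement of ethidium bromide from the DNA hairpin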
DNA FID DR: displaces fluorescent intercalator from DNA, HCV helicase counter-screen; AID 2172; 120 tested, under 10 active; IC50, µM; shares compounds with HCV NS3 hel inh; fluorescent intercalator displacement from DNA, fluorescence; call rule not given here
Active calls of the source: *; x = not tested or not shown. Rule as the data show it, unless noted: active = inhibition above about 37%; inactive = the rest.

SMILES	p-CIP stab down	HCV NS3 hel inh	DNA FID counter-1	GPR7 antag	core dimer inh	NS3 helicase cf	DNA FID counter-2	others
CC(C)(C)c1ccc(C(=O)O)c(C(=O)c2ccccc2)c1	-12	1	-25	-16	2	x	x
COc1cc2c(cc1OC)CN(CC(=O)Nc1cccc(C(F)(F)F)c1)CC2	6	-16	-9	-6	10	x	x
Cc1cc(N2C(=O)C(O)=C(C(=O)c3cc4ccccc4o3)C2c2ccc(Br)cc2)no1 (configuration not stated)	-10	42*	-11	-1	-6	122*	0
CCCN1Cc2cccc(C(=O)NCCc3ccccc3)c2C1=O	-10	4	-35	-9	-5	x	x
COCCN(C(=O)CNC(=O)c1ccco1)C(C(=O)NC1CCCC1)c1ccc(OC)cc1 (configuration not stated)	1	44*	-37	-7	-16	-4	6
Cc1ccc(C(=O)C2=C(O)C(=O)N(Cc3cccnc3)C2c2cccc(Oc3ccccc3)c2)o1 (configuration not stated)	-2	45*	-66	-18	23	86*	-37	DNA FID DR=>79
Cc1cc(C)nc(NCCCc2ccccc2)n1	4	-16	-7	-14	0	x	x
O=C(O)CC(c1cccc2ccccc12)n1cccc1 (configuration not stated)	-9	67*	-36	1	-4	-20	1
O=C(CCCN1C(=O)C(c2ccccc2)Oc2cccnc21)NCCc1ccc(Cl)cc1 (configuration not stated)	-5	-12	-48	5	5	x	x
CCCc1ccc(OCC(O)CN2CCN(c3ccccn3)CC2)cc1 (configuration not stated)	2	-21	1	-13	-3	x	x
COc1ccccc1N1CCN(C2CCCN(C(=O)CN3CCCCC3=O)C2)CC1 (configuration not stated)	-8	19	-21	-6	-2	x	x
O=C(NC1CCCC1)C(=O)N(c1ccccc1F)C(C(=O)NCC1CCCO1)c1cccs1 (configuration not stated)	-5	36*	-28	-4	-15	-15	-36
Nc1nc2n(n1)C(c1ccccc1)CC(c1ccc(F)cc1)N2 (configuration not stated)	-8	8	-11	-8	-4	x	x
O=C(Nc1ccccc1Cl)NC1CCCCCCC1	-11	1	-15	-18	x	x	x
CC(C)Cc1ccc(S(=O)(=O)NCC2CCCO2)cc1 (configuration not stated)	-20	2	-23	-15	3	x	x
Cc1cc(C)c(-c2c(O)c3cccc4c3n(c2=O)CCC4)c(C)c1	4	40*	-26	-18	-4	-16	-3
Cc1cccc(-c2oc3ccc(-c4ccc5c(c4)OCO5)cc3c2/C=C/c2ccc(N)cc2)c1	-16	45*	-17	-5	1	-8	17
CN(c1cccc2cccnc12)S(=O)(=O)c1ccccc1	-2	0	-4	-9	-5	x	x
Cc1nnc2sc(-c3cccc(NC(=O)c4ccc(-c5cccc(Cl)c5)o4)c3)nn12	x	-6	-4	-8	x	x	x
COc1cccc(C(=O)Nc2ccc(NC(C)=O)cc2)c1	-12	-2	-9	-3	2	x	x
COC(=O)C(c1ccccc1)N(Cc1cccc(CN(C(C(=O)OC)c2ccccc2)S(C)(=O)=O)c1)S(C)(=O)=O (configuration not stated)	-2	-29	-49	7	10	x	x
CC(=O)c1sc(NC(=O)c2ccc(COc3ccccc3Cl)o2)nc1C	-13	42*	-3	-5	3	21	15
CCOC(=O)Cn1c(=NC(=O)C2COc3ccccc3O2)sc2cc(S(N)(=O)=O)ccc21 (configuration not stated)	-15	56*	-9	3	19	7	-26
O=C1NC(c2ccccc2)=C(c2nc3ccccc3s2)C(c2ccccc2)N1 (configuration not stated)	-7	39*	-26	-7	8	-5	-13
C/C=C/C(O)c1ccc2ccccc2c1 (configuration not stated)	-11	41*	-11	-4	-4	0	4
SMILES	p-CIP stab down	HCV NS3 hel inh	DNA FID counter-1	GPR7 antag	core dimer inh	NS3 helicase cf	DNA FID counter-2	others
CCN(CC)CCN(C(=O)c1ccc(C(=O)c2ccccc2)cc1)c1nc2cc3c(cc2s1)OCO3	8	-35	8	-5	2	x	x
CC(=O)c1cccc(Nc2nc(-c3cccnc3)cs2)c1	0	44*	-12	-13	x	6	-10
COc1cccc(CNC(=O)C(=O)N2CCC3(CC2)OCCN3S(=O)(=O)c2ccc(C)cc2)c1	x	x	x	x	-1	x	x
C=C1c2cccc(O)c2C(O)=C2C(=O)[C@]3(O)C(O)=C(C(N)=O)C(=O)[C@@H](N(C)C)[C@@H]3[C@@H](O)[C@H]12	-12	85*	2	1	-8	55*	17	DNA FID DR=>79
CCOC(=O)c1c(S(=O)(=O)N2CCCCC2C)c(C)n(C)c1C (configuration not stated)	-21	2	-18	-13	6	x	x
Cc1ccc(-c2cc(-c3ccccc3)c3c(N)c(S(C)(=O)=O)sc3n2)cc1	1	5	-15	-4	10	x	x
Cn1ccnc1Sc1ccc(/C=N/NC(=O)c2ccccc2O)cc1[N+](=O)[O-]	-7	47*	-2	-6	-4	-4	13
Cc1cc(N2C(=O)C(O)=C(C(=O)c3ccc(C)o3)C2c2cccc(Oc3ccccc3)c2)no1 (configuration not stated)	0	63*	-41	-7	8	173*	-22	DNA FID DR=>79
Cn1c(SCC(=O)Nc2ccc3c(c2)OCCO3)nnc1C1CC1	-11	0	-3	-3	-5	x	x
CC(C)(C)c1ccc(OCCCn2ccnc2)cc1	0	-26	14	-2	6	x	x
Cc1cc2c(n1-c1ccc(C(=O)O)cc1)CCCCC2	-4	54*	-29	19	x	71*	-8
Cc1ccc(NC(=O)CSc2sc3c(O)cc(=O)[nH]c3c2C#N)c(F)c1	-9	36*	-17	-3	-15	27	1
Cc1cc(NC(=O)c2ccccc2C)n(-c2cccc(F)c2)n1	3	8	-7	6	-6	x	x
Cc1ccc(Oc2ccc(OCC(=O)NC(CC(C)C)C(=O)O)cc2)cc1 (configuration not stated)	-10	45*	-24	-5	-2	39*	-25
NC(=O)c1cc([N+](=O)[O-])ccc1NCc1cnccn1	x	x	x	x	-3	x	x
Nc1c(C(=O)Nc2ccccc2F)sc2nc(-c3ccco3)ccc12	-7	59*	-16	11	48*	74*	6	DNA FID DR=>79
O=C(NCc1ccco1)C(=O)NCC1OCCN1S(=O)(=O)c1cc(F)ccc1F (configuration not stated)	-9	49*	-9	-1	2	-7	11
CCc1nnc(NS(=O)(=O)c2ccc(N/C=C\C(=O)c3cccc4ccccc34)cc2)s1	-14	55*	-23	7	14	33	14

From PubChem
